What was measured:
[1] = test system: Human immunodeficiency virus 1; test: Antiviral activity against HIV-1 RF infected in human PM1 cells after 7 days by RT assay; format: functional, organism-based; settings: Human immunodeficiency virus 1, RF, PM1, 168 h
Procedure, shortened: (§1)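 PM-1 cells (4 x 10^4/well) were infected with HIV-1BaL or HIV-1RF (200 TCID50/ml) and cultured 7 days with drug. Replication was measured as reverse transcriptase in supernatant versus untreated wells. IC50 was obtained by nonlinear regression.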

[2] = test system: Human immunodeficiency virus 1; test: Antiviral activity against HIV-1 SM052 harboring NNTRI 101E and 103N mutant infected in human MT4 cells assessed as inhibition of viral replication relative to HIV-1 3B; format: functional
Procedure, shortened: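 MT-4 cells (3 x 10^4/well) infected with site-directed mutants or recombinant clinical isolates (200 TCID50/well) with drug, cultured 3 to 5 days. Viability read by MTT colorimetric antivirogram assay. IC50 by nonlinear regression; fold change = IC50 for the test isolate / IC50 for wild-type HIV-1 IIIB tested in parallel (mean or median).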

[3] = test system: Human immunodeficiency virus 1; test: Antiviral activity against HIV-1 Bal infected in human PM1 cells after 7 days by RT assay; format: functional, organism-based; settings: Human immunodeficiency virus 1, Bal, PM1, 168 h; procedure, shortened: as §1

Cc1cc(C)c(Nc2ccnc(Nc3ccc(C#N)cc3)n2)c(C)c1 [DAPIVIRINE]
IC50 [1]: 2.4 nM
Ratio IC50 [2]: 17
IC50 [3]: 6 nM

Source: ChEMBL document CHEMBL1671644, “Inhibition of human immunodeficiency virus type 1 infection by the candidate microbicide dapivirine, a nonnucleoside reverse transcriptase inhibitor” (Antimicrob Agents Chemother, 2009)
